Measurements collected from several papers.
Protocols differ between the studies behind these lines.
ADRA1B: Alpha-1B adrenergic receptor (ADRA1B, Homo sapiens, UniProt P35368)
PARP3: Protein mono-ADP-ribosyltransferase PARP3 (PARP3, Homo sapiens, UniProt Q9Y6F1)
MMP1: Interstitial collagenase (MMP1, Homo sapiens, UniProt P03956)
Mapk1: Mitogen-activated protein kinase 1 (Mapk1, Mus musculus, UniProt P63085)

SMILES | target | assay | system | setting | inhibition [%]
CCCNc1nc2ccccc2n1Cc1ccc(Cl)cc1 | ADRA1B | ligand displacement | – | 10 µM | 16.1
Oc1cccc(Nc2nc(-c3ccc(F)cc3F)cs2)c1 | ADRA1B | cell-free assay | – | 10 µM | 16.4
CCN1CCN(Cc2ccc(NC(=O)c3ccc(C)c(Oc4ccnc5[nH]ccc45)c3)cc2C(F)(F)F)CC1 | Microtubule-associated serine/threonine-protein kinase 4 (MAST4, Homo sapiens, UniProt O15021) | target engagement in cells, inhibitor, chemoproteomics | Huh-7 | 10 µM | -28.8
COc1cc2c(cc1OC)-c1nnnn1CCC2 | PARP3 | enzyme activity, inhibitor | – | 10 µM | 45
CCN(c1cc(C#CCN2CCOCC2)cc(C(=O)NCc2c(C)cc(C)[nH]c2=O)c1C)[C@H]1CC[C@H](N(C)CCOC)CC1 | Histone-lysine N-methyltransferase NSD3 (NSD3, Homo sapiens, UniProt Q9BZ95) | enzyme activity, inhibitor | – | 1 µM | 16
CN(C)C1CCN(CC#Cc2nn(C3CCCC3)c3nc(NCc4ccccc4)ncc23)C1 (stereo not shown) | Interleukin-1 receptor-associated kinase 1 (IRAK1, Homo sapiens, UniProt P51617) | enzyme activity, inhibitor, FRET | – | 1 µM | 13
CC/C(=N\NC(=O)C(C)Nc1ccccc1)c1ccc(O)c(C)c1O (stereo not shown) | cAMP-dependent protein kinase catalytic subunit gamma (PRKACG, Homo sapiens, UniProt P22612) | enzyme activity, inhibitor | – | 0.1 µM | 34.9
O=C1CCNC(=O)c2cc(Cl)c(Cl)cc21 | PARP3 | enzyme activity, inhibitor | – | 10 µM | 85
CNC(=O)c1cc2c(Oc3ccc(NC(=O)C4(C(=O)Nc5ccc(F)cc5)CC4)cc3)ccnc2cc1OC | Hepatocyte growth factor receptor (MET, Homo sapiens, UniProt P08581, D1228H) | enzyme activity, inhibitor, radiometric | – | 1 µM | 103
Cn1cnc(Br)c1C1=CN(c2ncnc3[nH]cnc23)CCS1 | Myosin-IIIa (MYO3A, Homo sapiens, UniProt Q8NEV4) | enzyme activity, inhibitor, radiometric | – | 2 µM | 29.9
O=C(c1ccc(Cl)cc1)N(Cc1ccccc1)C1CCCCC1 | ADRA1B | cell-free assay | – | 10 µM | 11.3
O=C1C=Cc2occ(C(=O)c3ccccc3)c2C1=O | MMP1 | enzyme activity, inhibitor | – | 100 µM | ≤ 0
O=C1NCCCc2c(O)cccc21 | PARP3 | enzyme activity, inhibitor | – | 10 µM | 20
O=C(O)c1ncccc1O | MMP1 | enzyme activity, inhibitor, fluorescence | – | 1 mM | ~50
O=C(O)Cc1ccccc1Nc1c(F)cccc1Cl | Prostaglandin G/H synthase 2 (Ptgs2, Mus musculus, UniProt Q05769) | enzyme activity, inhibitor | – | 10 µM, with preincubation | 25
CCN(CC)CCNC(=O)c1c(C)[nH]c(/C=C2\C(=O)Nc3ccc(F)cc32)c1C | Mapk1 | enzyme activity, inhibitor | – | 0.3 µM | -16
O=C1CCCc2c(O)cccc2N1 | PARP3 | enzyme activity, inhibitor | – | 10 µM | 0
Cc1ccc(Nc2nccc(N(C)c3ccc4c(C)n(C)nc4c3)n2)cc1S(N)(=O)=O | Mapk1 | enzyme activity, inhibitor | – | 0.3 µM | -2
Ic1cccc2cnccc12 | ADP-ribosyl cyclase/cyclic ADP-ribose hydrolase 1 (CD38, Homo sapiens, UniProt P28907) | enzyme activity, inhibitor | – | 10 µM | 0
